The source made the active and inactive calls. The calls are words filed in the database; no cut-off is given here.
Experiments:
Homo sapiens = organism: Homo sapiens; assay: Selectivity index, ratio of IC50 for human PI3K p110delta/p85alpha to IC50 for human PI3Kalpha by HTRF assay
Method in brief: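 The PI3K isoforms were assayed with an HTRF kit. Each enzyme was incubated in assay buffer containing 10 μM PIP2, and the reaction was started with ATP and run 30 min at room temperature. Stop solution and detection mix were then added and light emission was read. IC50 values were averages of at least 3 separate determinations, and each index is the ratio of IC50 values.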

[1] = Metabolic stability in cynomolgus monkey hepatocytes assessed as half life; type: ADME, cell-based, Macaca fascicularis, Hepatocyte
SJRH30 = assay: Antiproliferative activity against human Rh30 cells assessed as reduction in cell viability after 72 hrs by sulforhodamine B assay; type: functional, cell-based; conditions: SJRH30, 72 h
Method in brief: (§1)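 SRB assay. Exponentially growing cells seeded at 3000–5000/well, compounds added serially diluted after 24 h, cultured 72 h. Cells fixed with 10% TCA, stained with SRB, dye dissolved in 10 mM Tris-HCl, absorbance read at 560 nm. Inhibition = (ODcontrol − ODtreated)/ODcontrol × 100%. IC50 is the mean of at least three independent tests.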

SK-BR-3 = assay: Antiproliferative activity against human SK-BR-3 cells assessed as reduction in cell viability after 72 hrs by sulforhodamine B assay; type: functional, cell-based; conditions: SK-BR-3, 72 h; method in brief: as §1
[2] = Metabolic stability in human hepatocytes assessed as half life; type: ADME, cell-based, Hepatocyte
[3] = molecular target: T1, Phosphatidylinositol 4,5-bisphosphate 3-kinase catalytic subunit alpha isoform (Homo sapiens, UniProt P42336); assay: Inhibition of PI3Kalpha in human U87MG cells assessed as reduction in rhIGF1-stimulated AKT phosphorylation at Thr308 treated for 1 hr followed by incubation with IGF1 for 10 mins by western blot analysis; type: cell-based; conditions: U-87 MG, dose 0.01-1 µM, time 70.0 min
T1 sequence (P42336 whole entry, canonical isoform): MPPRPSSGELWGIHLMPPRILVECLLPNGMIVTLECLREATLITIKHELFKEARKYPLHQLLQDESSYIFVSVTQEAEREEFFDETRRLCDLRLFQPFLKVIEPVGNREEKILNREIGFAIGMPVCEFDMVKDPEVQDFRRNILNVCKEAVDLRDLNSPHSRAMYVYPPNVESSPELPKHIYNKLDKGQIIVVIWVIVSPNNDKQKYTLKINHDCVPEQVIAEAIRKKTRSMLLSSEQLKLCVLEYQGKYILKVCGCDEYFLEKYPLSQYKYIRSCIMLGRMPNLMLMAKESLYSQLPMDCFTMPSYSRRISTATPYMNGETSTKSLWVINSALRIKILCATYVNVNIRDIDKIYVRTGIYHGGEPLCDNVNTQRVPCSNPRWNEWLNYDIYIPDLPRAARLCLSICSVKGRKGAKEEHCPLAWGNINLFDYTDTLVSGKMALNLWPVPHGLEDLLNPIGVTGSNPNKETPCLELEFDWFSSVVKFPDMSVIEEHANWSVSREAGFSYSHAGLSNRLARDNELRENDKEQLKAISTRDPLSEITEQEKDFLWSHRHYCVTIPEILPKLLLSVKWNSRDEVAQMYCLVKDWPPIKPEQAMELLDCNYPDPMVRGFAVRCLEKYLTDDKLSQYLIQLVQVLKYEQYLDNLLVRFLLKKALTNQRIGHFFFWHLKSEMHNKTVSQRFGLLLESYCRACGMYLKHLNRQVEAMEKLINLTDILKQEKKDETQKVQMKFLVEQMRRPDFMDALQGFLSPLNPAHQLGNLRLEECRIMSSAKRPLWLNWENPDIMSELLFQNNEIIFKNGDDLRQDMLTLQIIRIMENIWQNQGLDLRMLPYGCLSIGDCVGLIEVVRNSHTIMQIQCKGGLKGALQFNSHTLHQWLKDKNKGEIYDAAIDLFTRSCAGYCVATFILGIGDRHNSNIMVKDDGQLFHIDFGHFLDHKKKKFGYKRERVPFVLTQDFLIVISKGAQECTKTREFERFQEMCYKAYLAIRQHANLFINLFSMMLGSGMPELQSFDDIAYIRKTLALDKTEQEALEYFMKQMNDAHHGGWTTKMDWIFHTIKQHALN
Method in brief: (§2)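 U87MG or Rh30 cells held 24 h in serum-free medium, exposed to compound for 1 h, then stimulated with 50 ng/ml IGF-I for 10 min. Lysates blotted for Akt, pAkt T308 and pAkt S473.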

[4] = Metabolic stability in mouse hepatocytes assessed as intrinsic clearance; type: ADME, cell-based, Hepatocyte; conditions: read-out: CLH
[5] = molecular target: T1, Phosphatidylinositol 4,5-bisphosphate 3-kinase catalytic subunit alpha isoform; assay: Inhibition of PI3Kalpha in human U87MG cells assessed as reduction in rhIGF1-stimulated AKT phosphorylation at Ser473 treated for 1 hr followed by incubation with IGF1 for 10 mins by western blot analysis; type: cell-based; conditions: U-87 MG, dose 0.01-1 µM, time 70.0 min; method in brief: as §2
[6] = molecular target: Phosphatidylinositol 4,5-bisphosphate 3-kinase catalytic subunit delta isoform (Homo sapiens) (UniProt O00329); assay: Inhibition of PI3Kdelta (unknown origin) transfected in human Rh30 cells assessed as reduction in AKT phosphorylation at Ser473 residue at 10XIC50 by western blot analysis; type: cell-based
Phosphatidylinositol 4,5-bisphosphate 3-kinase catalytic subunit delta isoform (Homo sapiens), sequence (O00329 whole entry, canonical isoform): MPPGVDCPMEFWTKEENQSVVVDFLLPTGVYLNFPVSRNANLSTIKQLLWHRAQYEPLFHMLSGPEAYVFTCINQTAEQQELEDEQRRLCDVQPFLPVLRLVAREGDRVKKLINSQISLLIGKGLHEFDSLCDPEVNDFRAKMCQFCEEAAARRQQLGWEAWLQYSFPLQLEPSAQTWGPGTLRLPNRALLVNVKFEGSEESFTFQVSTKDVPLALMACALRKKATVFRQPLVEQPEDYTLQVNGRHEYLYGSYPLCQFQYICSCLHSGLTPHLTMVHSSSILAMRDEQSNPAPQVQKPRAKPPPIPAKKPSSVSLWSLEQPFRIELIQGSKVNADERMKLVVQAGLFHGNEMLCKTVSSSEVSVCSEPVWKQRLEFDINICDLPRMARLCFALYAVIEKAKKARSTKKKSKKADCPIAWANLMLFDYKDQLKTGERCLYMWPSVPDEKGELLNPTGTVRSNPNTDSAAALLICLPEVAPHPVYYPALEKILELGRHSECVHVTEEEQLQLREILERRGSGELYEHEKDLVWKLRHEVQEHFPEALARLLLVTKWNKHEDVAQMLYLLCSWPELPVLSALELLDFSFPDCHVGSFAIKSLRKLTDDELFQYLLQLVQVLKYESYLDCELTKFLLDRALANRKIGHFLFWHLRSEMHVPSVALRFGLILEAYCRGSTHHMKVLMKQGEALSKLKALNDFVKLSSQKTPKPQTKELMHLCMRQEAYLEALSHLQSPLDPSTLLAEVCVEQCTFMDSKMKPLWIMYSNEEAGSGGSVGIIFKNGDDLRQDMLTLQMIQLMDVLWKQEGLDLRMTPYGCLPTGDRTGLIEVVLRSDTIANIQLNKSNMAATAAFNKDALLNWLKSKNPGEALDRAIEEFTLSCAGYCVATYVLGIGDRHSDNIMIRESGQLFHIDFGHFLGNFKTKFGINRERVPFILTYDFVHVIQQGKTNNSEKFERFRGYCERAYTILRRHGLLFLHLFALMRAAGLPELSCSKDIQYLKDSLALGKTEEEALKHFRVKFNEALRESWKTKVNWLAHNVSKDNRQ
Method in brief: (§3)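 Rh30 cells ectopically expressing membrane-anchored, N-terminally myristoylated, constitutively active p110α, β, γ or δ. Akt phosphorylation assessed by Western blot; lysates made in RIPA buffer, equal protein heated at 95 °C for 10 min in SDS loading buffer.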

ZR-75-1 = assay: Antiproliferative activity against human ZR-75-1 cells assessed as reduction in cell viability after 72 hrs by sulforhodamine B assay; type: functional, cell-based; conditions: ZR-75-1, 72 h; method in brief: as §1
[7] = Metabolic stability in human hepatocytes assessed as intrinsic clearance; type: ADME, cell-based, Hepatocyte; conditions: read-out: CLH
HCC1954 = assay: Antiproliferative activity against human HCC1954 cells assessed as reduction in cell viability after 72 hrs by sulforhodamine B assay; type: functional, cell-based; conditions: HCC1954, 72 h; method in brief: as §1
[8] = Toxicity in BALB/cA nude mouse xenografted with human SK-OV-3 cells assessed as blood glucose level at 5 to 20 mg/kg, po administered once a day for 18 days by glucose meter analysis; type: organism-based; conditions: in vivo, 432 h, dose 5-20 mg/kg/day, time 18 day
Method in brief: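 Female BALB/cA nude mice, 4–5 weeks old, carried s.c. SKOV-3 xenograft fragments. They were dosed orally once daily for 18 days with vehicle or compound, then fasted 6 h and given glucose orally at 2 g/kg. Blood was sampled at set times up to 2 h, and glucose was measured with a blood glucose meter.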

[9] = molecular target: Phosphatidylinositol 4,5-bisphosphate 3-kinase catalytic subunit gamma isoform (Homo sapiens) (UniProt P48736); assay: Inhibition of PI3Kgamma (unknown origin) transfected in human Rh30 cells assessed as reduction in AKT phosphorylation at Ser473 residue at 10XIC50 by western blot analysis; type: cell-based; method in brief: as §3
Phosphatidylinositol 4,5-bisphosphate 3-kinase catalytic subunit gamma isoform (Homo sapiens), sequence (P48736 whole entry, looked up, canonical isoform): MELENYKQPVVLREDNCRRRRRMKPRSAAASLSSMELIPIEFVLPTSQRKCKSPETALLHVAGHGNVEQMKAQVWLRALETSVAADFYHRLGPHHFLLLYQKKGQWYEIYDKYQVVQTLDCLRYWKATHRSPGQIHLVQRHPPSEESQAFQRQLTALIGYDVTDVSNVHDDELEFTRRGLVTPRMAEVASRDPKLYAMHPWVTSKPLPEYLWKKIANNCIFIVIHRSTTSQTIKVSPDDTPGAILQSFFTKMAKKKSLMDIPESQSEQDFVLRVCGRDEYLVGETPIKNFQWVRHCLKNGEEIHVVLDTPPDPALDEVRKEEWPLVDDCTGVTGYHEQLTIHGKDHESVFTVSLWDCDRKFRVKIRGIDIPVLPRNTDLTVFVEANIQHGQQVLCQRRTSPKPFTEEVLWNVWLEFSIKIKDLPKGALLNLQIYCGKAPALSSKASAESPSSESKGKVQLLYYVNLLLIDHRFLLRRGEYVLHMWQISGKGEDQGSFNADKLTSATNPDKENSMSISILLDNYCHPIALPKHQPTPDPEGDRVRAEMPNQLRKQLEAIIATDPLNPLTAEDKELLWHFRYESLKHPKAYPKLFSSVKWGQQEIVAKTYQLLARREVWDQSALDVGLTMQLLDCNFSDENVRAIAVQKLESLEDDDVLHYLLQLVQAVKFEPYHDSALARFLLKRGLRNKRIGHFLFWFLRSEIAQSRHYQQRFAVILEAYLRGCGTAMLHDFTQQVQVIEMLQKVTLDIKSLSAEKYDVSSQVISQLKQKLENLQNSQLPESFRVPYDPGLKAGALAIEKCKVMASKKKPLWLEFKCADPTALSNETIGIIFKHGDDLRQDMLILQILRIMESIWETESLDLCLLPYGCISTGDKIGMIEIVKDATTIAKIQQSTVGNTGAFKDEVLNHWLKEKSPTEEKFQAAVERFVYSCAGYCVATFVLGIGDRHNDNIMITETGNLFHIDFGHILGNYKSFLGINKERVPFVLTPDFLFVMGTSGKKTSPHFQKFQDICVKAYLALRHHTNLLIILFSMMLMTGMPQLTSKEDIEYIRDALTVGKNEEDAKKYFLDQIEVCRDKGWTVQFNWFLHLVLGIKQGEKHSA

[10] = molecular target: Serine/threonine-protein kinase mTOR (Homo sapiens, UniProt P42345); assay: Inhibition of human full length recombinant mTOR in presence of [gamma33P-ATP] by radiometric scintillation counting analysis
[11] = Metabolic stability in rat hepatocytes assessed as intrinsic clearance; type: ADME, cell-based, Hepatocyte; conditions: read-out: CLH
[12] = Metabolic stability in Beagle dog hepatocytes assessed as half life; type: ADME, cell-based, Canis lupus familiaris, Hepatocyte

Ratio IC50 (Homo sapiens): 13
half-life [1]: 0.717 h
IC50 (SK-BR-3): < 1000 nM
half-life [2]: 6.79 h
inhibition [3]: Dose-dependent effect
CLint scaled [4]: 21.6 mL/min/kg
inhibition [5]: Dose-dependent effect
inhibition [6]: Active
CLint scaled [7]: 3.05 mL/min/kg
IC50 (HCC1954): < 1000 nM
inhibition [9]: Active
IC50 [10]: > 10000 nM
CLint scaled [11]: 16.9 mL/min/kg
half-life [12]: 1.46 h
SMILES: COC(=O)Nc1cc(C(F)(F)F)c(-c2nc(N3CCOCC3)c3cc(CN4CCN(S(C)(=O)=O)CC4)cn3n2)cn1 [RISOVALISIB]
IC50 (SJRH30): 1030 nM
IC50 (ZR-75-1): < 1000 nM
Activity [8]: Non-Toxic
